Screening data: PubChem BioAssay, several laboratories
HDAC3 inh: human HDAC3 inhibition; recombinant HDAC3, fluorogenic peptide/trypsin coupled, fluorescence; inhibition, % at 8.3 µM; 320,000 compounds, 0.15% hits; AID 2718; in the data active = inhibition above about 26%, passing the limit was not always enough
LANA-H2A inh: blocks KSHV LANA binding to histone H2A/H2B; Q9QR71; cell-free LANA-H2A/H2B peptide, fluorescence polarization; inhibition, % (no concentration beside the values); 320,000 compounds, 0.6% hits; AID 2629; in the data active = inhibition mostly above about 10%, no sharp cut-off; inactive = mostly below about 6.7%
RanGTP-Imp inh: disruptors of Ran-importin-beta complex formation – biochemical, FRET, CFP-Ran, YFP-importin-beta, homogeneous, primary screen. 300,000 compounds, 1.1% hits. inhibition, % (no concentration beside the values). AID 2216. cell-free CFP-Ran/YFP-importin-beta FRET ratio;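 active = more than half of the replicate wells show a fall in the fluorescence ratio signal beyond about 16%, limit read from the data, passing the limit was not always enough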;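 note: 0% = DMSO wells and 100% = Ran loaded with GDP instead of GTP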
CaV13 ICDI inh: Primary screen for inhibitors of IQ motif and Ca2+-dependent inactivation inhibitor domain binding in CACNA1D, Förster resonance energy transfer in living cells, …; HEK cells, CFP/YFP FRET ICDI-IQ, plate reader, 10 min; percent FRET-ratio fall versus neutral wells; inhibition, % at 12.3 µM; 340,000 compounds, 0.098% hits; AID 743397;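 active = mean replicate inhibition of at least 30% and at least 1% of replicates passing that level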;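 note: 0% = median of the neutral control wells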
Runt-CBFb FRET: Runt domain-CBFb interaction inhibition; Cerulean-Runt/Venus-CBFb FRET ratio 530/480, 1 h; inhibition, % at 20 µM; 220,000 compounds, 0.46% hits; AID 1496;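 active = inhibition over about 50% at 20 µM in the single-dose screen, limit read from the data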;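 note: 0% = DMSO wells and 100% = excess unlabeled CBFb competitor control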
Target sequence (Q01196 whole entry, looked up, the tested form may be a part): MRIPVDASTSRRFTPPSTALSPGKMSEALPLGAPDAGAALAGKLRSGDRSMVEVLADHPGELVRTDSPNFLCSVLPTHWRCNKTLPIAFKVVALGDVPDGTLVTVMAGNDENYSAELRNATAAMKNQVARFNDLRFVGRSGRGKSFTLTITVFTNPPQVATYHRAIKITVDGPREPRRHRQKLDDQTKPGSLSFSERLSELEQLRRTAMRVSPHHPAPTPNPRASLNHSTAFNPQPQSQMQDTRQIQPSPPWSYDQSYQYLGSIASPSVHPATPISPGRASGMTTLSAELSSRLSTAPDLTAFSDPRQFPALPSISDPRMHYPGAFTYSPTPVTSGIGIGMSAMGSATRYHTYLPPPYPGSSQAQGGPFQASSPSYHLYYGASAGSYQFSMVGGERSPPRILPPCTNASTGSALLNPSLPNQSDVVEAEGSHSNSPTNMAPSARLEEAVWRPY
Target sequence (Q13951 whole entry, looked up, the tested form may be a part): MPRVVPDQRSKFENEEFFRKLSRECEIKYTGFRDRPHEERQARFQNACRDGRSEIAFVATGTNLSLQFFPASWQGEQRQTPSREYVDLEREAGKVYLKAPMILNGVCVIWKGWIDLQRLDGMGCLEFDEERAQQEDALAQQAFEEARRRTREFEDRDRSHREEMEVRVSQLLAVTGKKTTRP
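Doses: 20 µM compound in 1% DMSO | Material: Cerulean-labeled Runt domain protein | Amount: Each fluorescent fusion protein 100 nM | Schedule: Two 1 h room-temperature incubations shielded from light | Measured by: FRET fluorescence | Evaluation: Loss of energy transfer signal | Controls: Unlabeled CBFb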
Runt-SMMHC FRET: Runt domain-CBFb-SMMHC interaction inhibition; inhibition, % at 20 µM; Q01196+Q13951; 220,000 compounds, 0.74% hits; AID 1434; Cerulean-Runt/Venus-CBFb-SMMHC FRET ratio 530/480, 1 h;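 active = mean inhibition across duplicate retests at 20 µM reaching about 50%, limit read from the data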;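 note: 0% = DMSO wells and 100% = wells with excess untagged CBFb-SMMHC; inhibitors lower the FRET ratio by blocking Runt binding to CBFb-SMMHC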
Active calls of the source: *; i = inactive; u = inconclusive; x = no result shown; + = active, no number. Hits are enriched below; roughly 1.9% of the tested compounds scored in any of these assays.

SMILES	HDAC3 inh	LANA-H2A inh	RanGTP-Imp inh	CaV13 ICDI inh	Runt-CBFb FRET	Runt-SMMHC FRET
CCOc1ccccc1/C=C/c1nc2ccccc2[nH]c1=O	-16	2	71*	-3	x	x
Cc1ccc(N/C=C2/Sc3ccccc3NC2=O)cc1	10	-8	-2	-7	36	-8
CN(C)CCOc1ccccc1Cc1ccccc1	4	6.1*	4	-6	-1	4
CN1CCN(C(c2ccccc2)c2ccccc2)CC1	7	0	x	-5	x	x
O=C(/C=C/c1cccc([N+](=O)[O-])c1)NCCN1C(=O)S/C(=C\c2cccnc2)C1=O	1	2	-6	-4	0	0
Cc1nc2ccccc2c2c1C(=O)NC2=O	-3	27*	1	x	0	3
O=c1c2ccccc2sn1-c1cccc(Cl)c1	x	x	x	-6	x	x
O=C(COC(=O)c1cc[n+]([O-])cc1)Nc1ccccc1Sc1ccccc1	-3	140*	1	4	0	-1
Cc1cccn2c(=O)c3cc(C(=O)NC(C)C)c(=N)n(Cc4ccncc4)c3nc12	-252	-1	+	x	18	62*
O=C1CCCN1c1ccc(N2CCCC2=O)cc1	-3	-2	-5	-19	x	x
Cc1occc1-c1nnc(SCC(=O)N(C)c2ccccc2)n1C	4	0	26*	-2	x	x
O=C(CCC1N=C2c3ccccc3N=C(SCc3ccc(Cl)cc3)N2C1=O)NCc1ccco1 (stereo not given)	-1	3	27*	x	-3	0
CC12CN3CC(C)(CN(C1)C3c1ccc([N+](=O)[O-])o1)C2 (stereo not given)	3	-6	7	-19	3	-5
O=C(/C=C/c1ccc2c(c1)OCO2)NCCS(=O)(=O)N1CCN(c2ccc(F)cc2)CC1	5	-1	-2	-15	x	x
CCN(CC)Cc1c(O)c(Cl)cc2c(C)cc(=O)oc12	x	x	13	35*	76*	138*
COc1cccc(NC(=O)CN(C)C(=O)c2c(-c3c(F)cccc3Cl)noc2C)c1	-1	4	x	-2	x	x
CCCS(=O)(=O)c1nc(S(=O)(=O)c2ccc(C)cc2)c(NCc2ccccn2)s1	9	-6	5	2	3	0
CCN1C=CC2=C(C#N)C(N)C(C#N)(C#N)C(c3ccccc3C(F)(F)F)C2C1 (stereo not given)	-13	10	58*	x	76*	83*
Cc1ccc(S(=O)(=O)c2cc3c(=O)n4ccccc4nc3n(C3CCCC3)c2=N)cc1	7	4	123*	12	x	x
COc1ccccc1C(=O)N/C(=C/c1ccccc1)C(=O)Nc1ccc(C(=O)O)cc1	-4	-4	u	1	-1	-2
Cc1[nH]c2ccccc2c1/C=N/NC(=O)c1ccccc1	4	-1	1	-14	x	x
CCSc1nc(O)c(Cc2ccccc2)c(=O)[nH]1	6	4	-3	-4	2	3
C=CCSc1nc(NC)c2sccc2n1	3	-8	-1	x	-3	1
C[C@H](CO)N1C[C@H](C)[C@@H](CN(C)S(=O)(=O)c2ccccc2)Oc2ccc(NC(=O)CCC(F)(F)F)cc2C1=O	2	28*	x	-11	x	x
Cc1ccc(-n2c(SCC(=O)N3CCOCC3)nc(O)c(Cc3ccccc3)c2=O)cc1	-3	-6	0	x	x	x
N#Cc1c(NC(=O)CSc2ncc(-c3ccccc3)n2CC2CCCO2)sc2c1CCCC2 (stereo not given)	1	0	4	-4	27	73*
CC1CCCC(C)N1C(=O)c1cc2ncc(CCCl)cn2n1 (stereo not given)	-2	13*	2	-5	-1	-6
COc1cccc(C2C(C#N)=C(N)Oc3cc(N)ccc32)c1OC (stereo not given)	7	-10	105*	-3	72*	100*
CCN1CCc2c(sc(NC(=S)NC(=O)c3ccc(Cl)cc3)c2C(N)=O)C1	10	-3	81*	-1	119*	60*
CCOC(=O)c1c(-c2ccccc2)oc2cc(CN(C)C)c(O)c(CN(C)C)c12	9	49*	0	-9	x	x
